According to ChEMBL document CHEMBL1130594, “Thalidomide analogs and PDE4 inhibition” (Bioorg Med Chem Lett, 1998):

Columns and labels:
Phosphodiesterase 4 [1] = molecular target: T1, Phosphodiesterase 4 (Homo sapiens, UniProt P27815+Q08499+Q07343+Q08493); experiment: Inhibition of phosphodiesterase 4 from U937 cells; format: cell-based; settings: u-937
PBMC [2] = experiment: Inhibition of LPS stimulated Tumor Necrosis Factor-alpha (TNF-alpha) release by human PBMC, cytotoxic at 10 and 100 uM; format: functional, cell-based
Phosphodiesterase 4 [3] = molecular target: T1, Phosphodiesterase 4; experiment: Inhibition of PDE4 enzyme from U937 cells; format: cell-based; settings: u-937
Procedure, shortened: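 Crude PDE4 from U937 cells: lysate supernatant run on Sephacryl S-200, rolipram-sensitive fractions pooled. Assay in 50 mM Tris-HCl pH 7.5, 5 mM MgCl2, 1 µM cAMP (1% 3H-cAMP), varying inhibitor, <15% substrate consumed; 30 °C, 30 min. Boiled, snake-venom treated, AG1-X8 resin, aqueous phase counted. Duplicates, % of control; IC50 by variable-slope nonlinear regression, three independent experiments.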

PBMC [4] = experiment: (§1) Inhibition of LPS stimulated Tumor Necrosis Factor-alpha (TNF-alpha) release by human PBMC; format: functional, cell-based
PBMC [5] = experiment: as §1

| SMILES | IC50 (Phosphodiesterase 4 [1]) | IC50 (Phosphodiesterase 4 [3]) | IC50 (PBMC [2]) | IC50 (PBMC [4]) | IC50 (PBMC [5]) |
| --- | --- | --- | --- | --- | --- |
| COC(=O)CC(c1ccc(OC)c(OC2CC3CCC2C3)c1)N1C(=O)c2ccccc2C1=O (configuration not stated) | – | 0.74 µM | – | 2.4 µM | – |
| COc1ccc(C2CNC(=O)C2)cc1OC1CCCC1 (configuration not stated) [ROLIPRAM] | – | – | – | – | 0.15 µM |
| COC(=O)CC(c1ccc(OC)c(OC)c1)N1C(=O)c2ccccc2C1=O (configuration not stated) | – | 2.5 µM | – | 2.9 µM | – |
| COc1ccc(C(CC(N)=O)N2C(=O)c3ccccc3C2=O)cc1OC1CCCC1 (configuration not stated) [CDC-801] | – | 1.1 µM | – | 2.5 µM | – |
| CCOc1cc(C(CC(=O)OC)N2C(=O)c3ccccc3C2=O)ccc1OC (configuration not stated) | – | 0.23 µM | – | 0.7 µM | – |
| CCOc1cc(C(CC#N)N2C(=O)c3ccccc3C2=O)ccc1OC (configuration not stated) | – | 0.13 µM | – | 0.12 µM | – |
| CCOc1cc(C(CC(=O)OC)N2C(=O)c3c(F)c(F)c(F)c(F)c3C2=O)ccc1OC (configuration not stated) | 2.2 µM | – | 0.38 µM | – | – |

The next lines start with results.

| IC50 (Phosphodiesterase 4 [1]) | IC50 (Phosphodiesterase 4 [3]) | SMILES | IC50 (PBMC [2]) | IC50 (PBMC [4]) | IC50 (PBMC [5]) |
| --- | --- | --- | --- | --- | --- |
| 4.7 µM | – | COC(=O)CC(c1ccc(OC)c(OC)c1)N1C(=O)c2c(F)c(F)c(F)c(F)c2C1=O (configuration not stated) | 0.26 µM | – | – |
| – | 1.7 µM | COC(=O)CC(c1ccc(OC)c(OC2CCCC2)c1)N1C(=O)c2ccccc2C1=O (configuration not stated) | – | 1.6 µM | – |
| – | 2 µM | CCOc1cc(C(CC(N)=O)N2C(=O)c3ccccc3C2=O)ccc1OC (configuration not stated) | – | 2.7 µM | – |
| – | 9.4 µM | COc1ccc(C(CC(N)=O)N2C(=O)c3ccccc3C2=O)cc1OC (configuration not stated) | – | 13 µM | – |
| – | > 500 µM | O=C1CCC(N2C(=O)c3ccccc3C2=O)C(=O)N1 (configuration not stated) [THALIDOMIDE] | – | ~200 µM | – |
| – | 1.3 µM | COc1ccc(C(CC#N)N2C(=O)c3ccccc3C2=O)cc1OC (configuration not stated) | – | 1.7 µM | – |
| – | 0.35 µM | COc1ccc(C(CC#N)N2C(=O)c3ccccc3C2=O)cc1OC1CCCC1 (configuration not stated) | – | 1.6 µM | – |
